Values joined by “and” are separate entries in the source; they are usually repeats but may differ in a detail not shown here. Equal entries are not always repeated.
Key:
[1] = target: Histone deacetylase; experiment: Inhibitory activity against histone deacetylase (HDAC) enzyme obtained from H1299 human lung carcinoma cell lysates
[2] = tested on: NCI-H1299; experiment: Inhibitory activity against H1299 human lung carcinoma cell growth; format: functional, cell-based
[3] = tested on: HCT-116; experiment: Inhibitory activity against HCT116 human colon cell growth; format: functional, cell-based
[4] = tested on: Mus musculus; experiment: Compound was tested in vivo for maximum tolerated dose (MTD) that resulted in no deaths when administered intravenously for five days; format: functional
Outline: (§1)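 Athymic mice, four per group, dosed iv once daily for five consecutive days, up to a maximum of 200 mg/kg/day. Compound given as the lactate salt in 10% DMSO in 5% dextrose/water (final DMSO 10%). MTD taken as the highest dose that caused no deaths.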

[5] = tested on: Mus musculus; experiment: Compound was tested in vivo for efficacy in athymic mice bearing HCT116 subcutaneous tumor xenografts at a dose of 40 mg/kg and change in the body weight of the mouse was evaluated; format: functional
Outline: (§2)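 Female outbred athymic nu/nu mice, ≈10⁶ HCT116 cells injected sc in right axillary region under anesthesia; treatment began when tumors ≈100 mm³ (day 13 post-implant), groups of eight balanced on tumor volume. Compound given iv as lactate salt in 10% DMSO/D5W, qd 5×/week for 15 doses. Individual body weights recorded once weekly; % change from start reported.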

[6] = tested on: Mus musculus; experiment: Ratio of the change in tumor volume of treated animals to the change in tumor volume of control animals at a dose of 40 mg/kg; format: functional
Outline: (§3)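 HCT116 sc xenografts (≈10⁶ cells) in female athymic nude mice, eight per group, treated from ≈100 mm³ tumors with iv lactate salt in 10% DMSO/D5W qd 5×/week for 10 or 15 doses. Tumors measured weekly; % T/C = change in treated tumor volume over change in vehicle-control tumor volume; one-tailed Student's t-test.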

[7] = tested on: Mus musculus; experiment: Ratio of the change in tumor volume of treated animals to the change in tumor volume of control animals at a dose of 50 mg/kg (A549 human lung carcinoma xenograft study); format: functional
Outline: (§4)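 A549 sc xenografts (≈10⁷ cells) in female athymic nude mice, eight per group, dosed from ≈100 mm³ tumors (day 20) iv as lactate salt in 10% DMSO/D5W qd 5×/week for 15 doses. Weekly tumor measurement; % T/C = treated over vehicle-control change in tumor volume; one-tailed Student's t-test.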

[8] = tested on: Mus musculus; experiment: Compound was tested for efficacy in athymic mice bearing HCT116 subcutaneous tumor xenografts at a dose of 100 mg/kg and change in the body weight of the mouse was evaluated; format: functional; outline: as §2
[9] = tested on: Mus musculus; experiment: Compound was tested in vivo for efficacy in A549 human lung carcinoma xenograft model at a dose of 100 mg/kg and change in the body weight of the mouse was evaluated; format: functional
Outline: (§5)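 Female outbred athymic nu/nu mice, ≈10⁷ A549 cells injected sc in right axillary region; treatment began ≈20 days post-implant at tumors ≈100 mm³, eight mice per group balanced on tumor volume. Dosing iv as lactate salt in 10% DMSO/D5W, qd 5×/week for 15 doses. Body weights recorded once weekly; % change reported.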

[10] = tested on: Mus musculus; experiment: Ratio of the change in tumor volume of treated animals to the change in tumor volume of control animals at a dose of 10 mg/kg (A549 human lung carcinoma xenograft study); format: functional; outline: as §4
[11] = tested on: Mus musculus; experiment: Compound was tested in vivo for efficacy in A549 human lung carcinoma xenograft model at a dose of 10 mg/kg and change in the body weight of the mouse was evaluated; format: functional; outline: as §5
[12] = tested on: Mus musculus; experiment: Ratio of the change in tumor volume of treated animals to the change in tumor volume of control animals at a dose of 100 mg/kg (A549 human lung carcinoma xenograft study); format: functional; outline: as §4
[13] = tested on: Mus musculus; experiment: Compound was tested in vivo for efficacy in athymic mice bearing HCT116 subcutaneous tumor xenografts at a dose of 25 mg/kg and change in the body weight of the mouse was evaluated; format: functional
[14] = tested on: Mus musculus; experiment: Compound was tested in vivo for efficacy in athymic mice bearing HCT116 subcutaneous tumor xenografts at a dose of 10 mg/kg and change in the body weight of the mouse was evaluated; format: functional; settings: route intravenous; outline: as §2
[15] = tested on: Mus musculus; experiment: Ratio of the change in tumor volume of treated animals to the change in tumor volume of control animals at a dose of 25 mg/kg; format: functional; outline: as §3
[16] = tested on: Mus musculus; experiment: Compound was tested in vivo for efficacy in athymic mice bearing HCT116 subcutaneous tumor xenografts at a dose of 100 mg/kg and change in the body weight of the mouse was evaluated; format: functional; settings: route intravenous; outline: as §2
[17] = tested on: Mus musculus; experiment: Compound was tested in vivo for efficacy in A549 human lung carcinoma xenograft model at a dose of 50 mg/kg and change in the body weight of the mouse was evaluated; format: functional; outline: as §5
[18] = tested on: Mus musculus; experiment: Ratio of the change in tumor volume of treated animals to the change in tumor volume of control animals at a dose of 10 mg/kg; format: functional; outline: as §3
[19] = tested on: Mus musculus; experiment: Ratio of the change in tumor volume of treated animals to the change in tumor volume of control animals at a dose of 50 mg/kg; format: functional; outline: as §3
[20] = tested on: Mus musculus; experiment: Ratio of the change in tumor volume of treated animals to the change in tumor volume of control animals at a dose of 25 mg/kg (A549 human lung carcinoma xenograft study); format: functional; outline: as §4
[21] = tested on: Mus musculus; experiment: Compound was tested for maximum tolerated dose (MTD) that resulted in no deaths when administered intravenously for five days; format: functional; outline: as §1
[22] = tested on: Mus musculus; experiment: Ratio of the change in tumor volume of treated animals to the change in tumor volume of control animals at a dose of 100 mg/kg; format: functional; settings: 100 mg/kg; outline: as §3
[23] = tested on: Mus musculus; experiment: Compound was tested in vivo for efficacy in A549 human lung carcinoma xenograft model at a dose of 25 mg/kg and change in the body weight of the mouse was evaluated; format: functional; outline: as §5
[24] = tested on: Mus musculus; experiment: Compound was tested in vivo for efficacy in athymic mice bearing HCT116 subcutaneous tumor xenografts at a dose of 50 mg/kg and change in the body weight of the mouse was evaluated; format: functional; settings: route intravenous; outline: as §2

SMILES: O=C(/C=C/c1ccc(CN(CCc2c[nH]c3ccccc23)C2CCOCC2)cc1)NO
- IC50 [1]: 0.01 µM
- IC50 [2]: 0.04 µM
- IC50 [3]: 0.006 µM
- MTD [4]: 40 mg/kg
- Body weight change [5]: 0.1%
- T/C [6]: 32%

SMILES: O=C(/C=C/c1ccc(CN(CCO)CCc2c[nH]c3ccccc23)cc1)NO [DACINOSTAT]
- T/C [7]: 15%
- Body weight change [8]: -0.9%
- IC50 [2]: 0.15 µM
- Body weight change [9]: 0.4%
- IC50 [3]: 0.01 µM
- T/C [10]: 32%
- Body weight change [11]: 1.3%
- T/C [12]: 7%
- Body weight change [13]: 0%
- Body weight change [14]: 2.7%
- T/C [15]: 38%
- Body weight change [16]: 1.4%
- Body weight change [17]: -0.4%
- T/C [18]: 55%
- T/C [19]: 27%
- T/C [20]: 20%
- MTD [21]: >200 mg/kg
- T/C [22]: 12% and 20%
- Body weight change [23]: -0.9%
- Body weight change [24]: 2.3%
